Assay results taken from ChEMBL document CHEMBL2086252, “Syntheses and evaluation of anticonvulsant activity of novel branched alkyl carbamates” (J Med Chem, 2012).
Active and inactive are the calls of the source. The calls are words filed in the database; no cut-off is given here.

Assays:
Mus musculus [1] = experiment: Neurotoxicity in albino CF1 mouse assessed as minimal motor impairment at 100 mg/kg, ip after 4 hrs by rotarod test; assay type: toxicity, organism-based; parameters: dose 100 mg/kg, route intraperitoneal; settings: in vivo
How it was run: (§1)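 Mice dosed ip at 30, 100 or 300 mg/kg, then tested 0.5 h and 4 h after administration in the MES or scMet test. Protection was recorded as animals protected over animals tested. Neurotoxicity was recorded as motor impairment or sedation, as animals affected over animals tested.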

Rattus norvegicus [2] = experiment: Anticonvulsant activity in Sprague-Dawley albino rat assessed as protection against pilocarpine-induced status epilepticus at 200 mg/kg, ip; assay type: functional, organism-based; parameters: dose 200 mg/kg
How it was run: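 Pilocarpine status epilepticus model in rats. Number and severity of convulsive seizures were observed behaviourally.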

Rattus norvegicus [3] = experiment: Neurotoxicity in pilocarpine-induced status epilepticus Sprague-Dawley albino rat model assessed as minimal motor impairment at 100 mg/kg, ip after 0.25 hr by rotarod test; assay type: toxicity, organism-based; parameters: dose 100 mg/kg, route intraperitoneal; settings: in vivo
Mus musculus [4] = experiment: Anticonvulsant activity in albino CF1 mouse assessed as protection against subcutaneous metrazol-induced seizures at 300 mg/kg, ip after 0.5 hrs; assay type: functional, organism-based; parameters: dose 300 mg/kg; how it was run: as §1
Mus musculus [5] = experiment: Neurotoxicity in albino CF1 mouse assessed as minimal motor impairment at 30 mg/kg, ip after 0.5 hrs by rotarod test; assay type: toxicity, organism-based; parameters: dose 30 mg/kg, route intraperitoneal; settings: in vivo; how it was run: as §1
Rattus norvegicus [6] = experiment: Neurotoxicity in pilocarpine-induced status epilepticus Sprague-Dawley albino rat model assessed as minimal motor impairment at 300 mg/kg, ip after 0.5 hrs by rotarod test; assay type: toxicity, organism-based; parameters: dose 300 mg/kg, route intraperitoneal; settings: in vivo
How it was run: (§2)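 Rat pilocarpine status epilepticus model: test carbamate given at 0 or 30 min after the first observed Racine stage 3 motor seizure, which marks SE onset. Neurotoxicity was scored within the same model.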

Mus musculus [7] = experiment: Anticonvulsant activity in albino CF1 mouse assessed as protection against maximal electroshock-induced seizures at 30 mg/kg, ip after 4 hrs; assay type: functional, organism-based; parameters: dose 30 mg/kg; how it was run: as §1
Rattus norvegicus [8] = experiment: Neurotoxicity in Sprague-Dawley albino rat assessed as minimal motor impairment at 30 mg/kg, po by rotarod test; assay type: toxicity, organism-based; parameters: dose 30 mg/kg, route oral; settings: in vivo
How it was run: (§3)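 Rats dosed orally. Anti-MES protection was scored as animals protected over animals tested at each time after dosing. Neurotoxicity was scored as motor impairment or sedation, as animals affected over animals tested.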

Mus musculus [9] = experiment: Anticonvulsant activity in albino CF1 mouse assessed as protection against maximal electroshock-induced seizures at 100 mg/kg, ip after 0.5 hrs; assay type: functional, organism-based; parameters: dose 100 mg/kg; how it was run: as §1
Mus musculus [10] = experiment: Anticonvulsant activity in albino CF1 mouse assessed as protection against subcutaneous metrazol-induced seizures at 30 mg/kg, ip after 0.5 hrs; assay type: functional, organism-based; parameters: dose 30 mg/kg; how it was run: as §1
Rattus norvegicus [11] = experiment: Neurotoxicity in pilocarpine-induced status epilepticus Sprague-Dawley albino rat model assessed as minimal motor impairment at 300 mg/kg, ip after 2 hrs by rotarod test; assay type: toxicity, organism-based; parameters: dose 300 mg/kg, route intraperitoneal; settings: in vivo; how it was run: as §2
Mus musculus [12] = experiment: Anticonvulsant activity in albino CF1 mouse assessed as protection against maximal electroshock-induced seizures at 30 mg/kg, ip after 0.5 hrs; assay type: functional, organism-based; parameters: dose 30 mg/kg; how it was run: as §1
Mus musculus [13] = experiment: Anticonvulsant activity in albino CF1 mouse assessed as protection against subcutaneous metrazol-induced seizures at 300 mg/kg, ip after 4 hrs; assay type: functional, organism-based; parameters: dose 300 mg/kg; how it was run: as §1
Rattus norvegicus [14] = experiment: Neurotoxicity in pilocarpine-induced status epilepticus Sprague-Dawley albino rat model assessed as minimal motor impairment at 300 mg/kg, ip after 1 hr by rotarod test; assay type: toxicity, organism-based; parameters: dose 300 mg/kg, route intraperitoneal; settings: in vivo; how it was run: as §2
Mus musculus [15] = experiment: Neurotoxicity in albino CF1 mouse assessed as minimal motor impairment at 30 mg/kg, ip after 4 hrs by rotarod test; assay type: toxicity, organism-based; parameters: dose 30 mg/kg, route intraperitoneal; settings: in vivo; how it was run: as §1
Rattus norvegicus [16] = experiment: Neurotoxicity in pilocarpine-induced status epilepticus Sprague-Dawley albino rat model assessed as minimal motor impairment at 100 mg/kg, ip after 0.5 hrs by rotarod test; assay type: toxicity, organism-based; parameters: dose 100 mg/kg, route intraperitoneal; settings: in vivo
Rattus norvegicus [17] = experiment: Neurotoxicity in pilocarpine-induced status epilepticus Sprague-Dawley albino rat model assessed as minimal motor impairment at 300 mg/kg, ip after 0.25 hr by rotarod test; assay type: toxicity, organism-based; parameters: dose 300 mg/kg, route intraperitoneal; settings: in vivo; how it was run: as §2
Mus musculus [18] = experiment: Anticonvulsant activity in albino CF1 mouse assessed as protection against maximal electroshock-induced seizures at 300 mg/kg, ip after 0.5 hrs; assay type: functional, organism-based; parameters: dose 300 mg/kg; how it was run: as §1
Mus musculus [19] = experiment: Anticonvulsant activity in albino CF1 mouse assessed as protection against subcutaneous metrazol-induced seizures at 30 mg/kg, ip after 4 hrs; assay type: functional, organism-based; parameters: dose 30 mg/kg; how it was run: as §1
Mus musculus [20] = experiment: Anticonvulsant activity in albino CF1 mouse assessed as protection against maximal electroshock-induced seizures at 300 mg/kg, ip after 4 hrs; assay type: functional, organism-based; parameters: dose 300 mg/kg; how it was run: as §1
Mus musculus [21] = experiment: Neurotoxicity in albino CF1 mouse assessed as minimal motor impairment at 300 mg/kg, ip after 0.5 hrs by rotarod test; assay type: toxicity, organism-based; parameters: dose 300 mg/kg, route intraperitoneal; settings: in vivo; how it was run: as §1
Rattus norvegicus [22] = experiment: Anticonvulsant activity in Sprague-Dawley albino rat assessed as protection against maximal electroshock-induced seizures at 30 mg/kg, po after 1 hr; assay type: functional, organism-based; parameters: dose 30 mg/kg; how it was run: as §3
Mus musculus [23] = experiment: Anticonvulsant activity in albino CF1 mouse assessed as protection against subcutaneous metrazol-induced seizures at 100 mg/kg, ip after 0.5 hrs; assay type: functional, organism-based; parameters: dose 100 mg/kg; how it was run: as §1
Rattus norvegicus [24] = experiment: Neurotoxicity in pilocarpine-induced status epilepticus Sprague-Dawley albino rat model assessed as minimal motor impairment at 100 mg/kg, ip after 1 hr by rotarod test; assay type: toxicity, organism-based; parameters: dose 100 mg/kg, route intraperitoneal; settings: in vivo
Rattus norvegicus [25] = experiment: Anticonvulsant activity in Sprague-Dawley albino rat assessed as protection against maximal electroshock-induced seizures at 30 mg/kg, po after 30 mins; assay type: functional, organism-based; parameters: dose 30 mg/kg; how it was run: as §3
Mus musculus [26] = experiment: Neurotoxicity in albino CF1 mouse assessed as minimal motor impairment at 300 mg/kg, ip after 4 hrs by rotarod test; assay type: toxicity, organism-based; parameters: dose 300 mg/kg, route intraperitoneal; settings: in vivo; how it was run: as §1
Mus musculus [27] = experiment: Anticonvulsant activity in albino CF1 mouse assessed as protection against subcutaneous metrazol-induced seizures at 100 mg/kg, ip after 4 hrs; assay type: functional, organism-based; parameters: dose 100 mg/kg; how it was run: as §1
Mus musculus [28] = experiment: Anticonvulsant activity in albino CF1 mouse assessed as protection against maximal electroshock-induced seizures at 100 mg/kg, ip after 4 hrs; assay type: functional, organism-based; parameters: dose 100 mg/kg; how it was run: as §1
Rattus norvegicus [29] = experiment: Neurotoxicity in pilocarpine-induced status epilepticus Sprague-Dawley albino rat model assessed as minimal motor impairment at 100 mg/kg, ip after 4 hrs by rotarod test; assay type: toxicity, organism-based; parameters: dose 100 mg/kg, route intraperitoneal; settings: in vivo
Mus musculus [30] = experiment: Neurotoxicity in albino CF1 mouse assessed as minimal motor impairment at 100 mg/kg, ip after 0.5 hrs by rotarod test; assay type: toxicity, organism-based; parameters: dose 100 mg/kg, route intraperitoneal; settings: in vivo; how it was run: as §1
Rattus norvegicus [31] = experiment: Anticonvulsant activity in Sprague-Dawley albino rat assessed as protection against maximal electroshock-induced seizures at 30 mg/kg, po after 2 hrs; assay type: functional, organism-based; parameters: dose 30 mg/kg; how it was run: as §3
Rattus norvegicus [32] = experiment: Neurotoxicity in pilocarpine-induced status epilepticus Sprague-Dawley albino rat model assessed as minimal motor impairment at 100 mg/kg, ip after 2 hrs by rotarod test; assay type: toxicity, organism-based; parameters: dose 100 mg/kg, route intraperitoneal; settings: in vivo

## CC(C)(C)COC(N)=O
Mus musculus [1]
  Activity: Non-toxic
Rattus norvegicus [2]
  Activity: Active
Rattus norvegicus [3]
  Activity: Non-toxic
Mus musculus [4]
  Activity: inactive
Mus musculus [5]
  Activity: Non-toxic
Rattus norvegicus [6]
  Activity: Toxic
Mus musculus [7]
  Activity: inactive
Rattus norvegicus [8]
  Activity: Non-toxic
Mus musculus [9]
  Activity: inactive
Mus musculus [10]
  Activity: inactive
Rattus norvegicus [11]
  Activity: Toxic
Mus musculus [12]
  Activity: inactive
Mus musculus [13]
  Activity: inactive
Rattus norvegicus [14]
  Activity: Toxic
Mus musculus [15]
  Activity: Non-toxic
Rattus norvegicus [16]
  Activity: Non-toxic
Rattus norvegicus [17]
  Activity: Toxic
Mus musculus [18]
  Activity: inactive
Mus musculus [19]
  Activity: inactive
Mus musculus [20]
  Activity: inactive
Mus musculus [21]
  Activity: Non-toxic
Rattus norvegicus [22]
  Activity: inactive
Mus musculus [23]
  Activity: inactive
Rattus norvegicus [24]
  Activity: Non-toxic
Rattus norvegicus [25]
  Activity: inactive
Mus musculus [26]
  Activity: Non-toxic
Mus musculus [27]
  Activity: inactive
Mus musculus [28]
  Activity: inactive
Rattus norvegicus [29]
  Activity: Non-toxic
Mus musculus [30]
  Activity: Non-toxic
Rattus norvegicus [31]
  Activity: inactive
Rattus norvegicus [32]
  Activity: Non-toxic
